Experiments:
[1] = Plasma toxicokinetics after single intravenous administration in rats; assay type: in vivo, Harlan Sprague Dawley rats; conditions: for AUC(0-inf) / Cmax / Vd: Hsd:Sprague Dawley SD, rat, iv, 34 mg/kg
[2] = rat, sex and strain not specified; ref Halocarbon, 2008; cited from earlier work
[3] = rat uterotrophic assay; administered orally; ref Conley et al., 2016; cited from earlier work
[4] = Plasma toxicokinetics after single intravenous administration in mice; assay type: in vivo, B6C3F1/N mice; conditions: for AUC(0-inf) / Cmax / Vd / half-life: B6C3F1/N, mouse, iv, 34 mg/kg; for half-life / Cl1 / Cl2 / K12 / K21 / V1 / V2: free BPAF, 34 mg/kg IV, mean (SE)
[5] = test system: hepatocytes from humans and rodents; conditions: ref Waidyanatha et al., 2015, cited from earlier work
[6] = Gavage toxicokinetics, summary statements over rats and mice; assay type: in vivo; conditions: rat, mouse, plasma, po
Procedure, shortened: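 Single gavage doses in corn oil were given to male and female rats (9–10 wk; 34, 110, 340 mg/kg) and B6C3F1/N mice (10–11 wk; 34 mg/kg), with a 34 mg/kg IV tail-vein reference. Plasma was sampled from 5 min to 48 h. Free and total (enzyme-deconjugated) test compound was quantitated. F = dose-adjusted oral/IV free AUC0−∞; half-life taken as K10 half-life from compartmental fits.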

[7] = Plasma toxicokinetics after single gavage administration in rats; assay type: in vivo, Harlan Sprague Dawley rats; conditions: for bioavailability / Tmax / AUC(0-inf) / Cmax / half-life: rat, po; for bioavailability / Tmax / AUC(0-inf) / Cmax / half-life / Cl1_F / Cl2_F / K12 / K21 / V1_F / V2_F: plasma; for half-life / Cl1_F / Cl2_F / K12 / K21 / V1_F / V2_F: mean (SE)
[8] = free BPAF, female rats, 34 mg/kg IV, mean (SE)
[9] = free BPAF, male rats, 34 mg/kg IV, mean (SE)
[10] = female, Harlan Sprague Dawley (Hsd:Sprague Dawley SD), 34 mg/kg
[11] = female, Hsd:Sprague Dawley SD, 34 mg/kg
[12] = female, Hsd:Sprague Dawley SD, 110 mg/kg
[13] = female, Hsd:Sprague Dawley SD, 340 mg/kg
[14] = free BPAF, female HSD rats, 34 mg/kg gavage
[15] = free BPAF, female rats, 34 mg/kg gavage
[16] = free BPAF, female rats, 110 mg/kg gavage
[17] = free BPAF, female rats, 340 mg/kg gavage
[18] = free BPAF, male rats, 34 mg/kg gavage
[19] = free BPAF, male rats, 110 mg/kg gavage
[20] = free BPAF, male rats, 340 mg/kg gavage
[21] = male, Hsd:Sprague Dawley SD, 34 mg/kg
[22] = male, Hsd:Sprague Dawley SD, 110 mg/kg
[23] = male, Hsd:Sprague Dawley SD, 340 mg/kg

Oc1ccc(C(c2ccc(O)cc2)(C(F)(F)F)C(F)(F)F)cc1 [BPAF, Bisphenol AF]
AUC(0-inf) ([1]; female): 45300 ng·h/mL
Cmax ([1]; female): 71.5 µg/mL
Vd ([1]; female): 0.697 L/kg
Cl1 [1, 8]: 0.751 (0.118) L/h/kg
K12 [1, 8]: 0.0656 (0.0398) 1/h
K21 [1, 8]: 0.141 (0.0339) 1/h
V1 [1, 8]: 0.476 (0.115) L/kg
V2 [1, 8]: 0.222 (0.0922) L/kg
Cl1 [1, 9]: 0.753 (0.102) L/h/kg
Cl2 [1, 9]: 0.0225 (0.00797) L/h /kg
K12 [1, 9]: 0.0503 (0.0151) 1/h
K21 [1, 9]: 0.0892 (0.0147) 1/h
V1 [1, 9]: 0.448 (0.0811) L/kg
V2 [1, 9]: 0.253 (0.0785) L/kg
AUC(0-inf) ([1]; male): 45200 ng·h/mL
Cmax ([1]; male): 75.9 µg/mL
Vd ([1]; male): 0.7 L/kg
oral LD50 [2]: 3400 mg/kg
ED50 [3]: 209.1 mg/kg/day
AUC(0-inf) ([4]; female): 15800 ng·h/mL
Cmax ([4]; female): 92300 ng/mL
Vd ([4]; female): 1.36 L/kg
half-life ([4]; female, Alpha half-life, female mice): 6.36 min
half-life ([4]; female, Beta half-life, female mice): 182 min
half-life ([4]; female, K10 Half-Life, female mice): 7.14 min
Cl1 ([4]; female mice): 2.15 (0.426) L/h/kg
Cl2 ([4]; female mice): 0.256 (0.108) L/h /kg
K12 ([4]; female mice): 0.696 (0.190) 1/h
K21 ([4]; female mice): 0.257 (0.0225) 1/h
V1 ([4]; female mice): 0.368 (0.129) L/kg
V2 ([4]; female mice): 0.995 (0.388) L/kg
Cl1 ([4]; male mice): 4.51 (0.547) L/h/kg
Cl2 ([4]; male mice): 0.860 (0.324) L/h /kg
K12 ([4]; male mice): 0.189 (0.0802) 1/h
K21 ([4]; male mice): 0.227 (0.0304) 1/h
V1 ([4]; male mice): 4.54 (1.06) L/kg
V2 ([4]; male mice): 3.78 (1.10) L/kg
AUC(0-inf) ([4]; male): 7540 ng·h/mL
Cmax ([4]; male): 7490 ng/mL
Vd ([4]; male): 8.32 L/kg
half-life ([4]; male, Alpha half-life, male mice): 34 min
half-life ([4]; male, Beta half-life, male mice): 226 min
half-life ([4]; male, K10 Half-Life, male mice): 41.9 min
clearance compared with BPA ([5]; hepatocytes from humans and rodents, in vitro): cleared more slowly than BPA
clearance rank order between species ([5]; hepatocytes in vitro): rat > mouse > human
half-life ([6]; Hsd:Sprague Dawley SD (rats), B6C3F1/N (mice)): ≤ 253 min
half-life ([6]; female, Harlan Sprague Dawley (rats) and B6C3F1/N (mice), 34 mg/kg): ~540 min
bioavailability ([7]; both, Hsd:Sprague Dawley SD): ~1%
Tmax ([7]; both, Hsd:Sprague Dawley SD, 34 mg/kg): 46 to 48.7 min
AUC(0-inf) [7, 10]: 1.37 µM·h
Cmax [7, 10]: 142 nM
bioavailability [7, 10]: 1.02%
bioavailability ([7]; female, Harlan Sprague Dawley (Hsd:Sprague Dawley SD), 340 mg/kg): 1.06%
Tmax ([7]; female, Hsd:Sprague Dawley SD): 46 to 80.4 min
AUC(0-inf) [7, 11]: 461 ng·h/mL
Cmax [7, 11]: 47.4 ng/mL
Tmax [7, 11]: 46 min
half-life ([7]; female, Hsd:Sprague Dawley SD, 34 mg/kg, Alpha Half-life, free BPAF, female rats, 34 mg/kg gavage): 23 min
half-life ([7]; female, Hsd:Sprague Dawley SD, 34 mg/kg, Beta Half-life, free BPAF, female rats, 34 mg/kg gavage): 521 min
half-life ([7]; female, Hsd:Sprague Dawley SD, 34 mg/kg, K10 Half-Life, free BPAF, female rats, 34 mg/kg gavage): 201 min
AUC(0-inf) [7, 12]: 1470 ng·h/mL
Cmax [7, 12]: 245 ng/mL
Tmax [7, 12]: 39.5 min
AUC(0-inf) [7, 13]: 4810 ng·h/mL
Cmax [7, 13]: 555 ng/mL
Tmax [7, 13]: 80.4 min
Dose-normalized AUC0−∞ [7, 14]: 13.6 (nmol.h/mL)/(mmol/kg)
Dose-normalized Cmax [7, 14]: 1.406 (nmol/mL)/(mmol/kg)
Cl1_F [7, 15]: 73.8 (13.3) L/h/kg
Cl2_F [7, 15]: 350 (4650) L/h /kg
K12 [7, 15]: 0.981 (31.1) 1/h
K21 [7, 15]: 0.698 (1.29) 1/h
V1_F [7, 15]: 357 (6600) L/kg
V2_F [7, 15]: 502 (5820) L/kg
Cl1_F [7, 16]: 74.7 (13.4) L/h/kg
Cl2_F [7, 16]: 194 (503) L/h /kg
K12 [7, 16]: 1.07 (19.3) 1/h
K21 [7, 16]: 0.215 (0.115) 1/h
V1_F [7, 16]: 181 (2810) L/kg
V2_F [7, 16]: 899 (2050) L/kg
Cl1_F [7, 17]: 70.7 (94.0) L/h/kg
Cl2_F [7, 17]: 101 (180) L/h /kg
K12 [7, 17]: 0.433 (15.4) 1/h
K21 [7, 17]: 0.0391 (0.0929) 1/h
V2_F [7, 17]: 2580 (6150) L/kg
Cl1_F [7, 18]: 85.2 (20.0) L/h/kg
Cl2_F [7, 18]: 193 (24800) L/h /kg
K12 [7, 18]: 0.849 (604) 1/h
K21 [7, 18]: 0.257 (0.137) 1/h
V1_F [7, 18]: 227 (132000) L/kg
V2_F [7, 18]: 752 (966600) L/kg
Cl1_F [7, 19]: 89.1 (52.4) L/h/kg
Cl2_F [7, 19]: 122 (2520) L/h /kg
K12 [7, 19]: 0.402 (62.7) 1/h
K21 [7, 19]: 0.0972 (0.207) 1/h
V1_F [7, 19]: 304 (41100) L/kg
V2_F [7, 19]: 1260 (23900) L/kg
Cl1_F [7, 20]: 70.3 (20.8) L/h/kg
Cl2_F [7, 20]: 36.9 (1910) L/h /kg
K12 [7, 20]: 0.156 (49.5) 1/h
K21 [7, 20]: 0.0814 (0.223) 1/h
V1_F [7, 20]: 237 (62900) L/kg
V2_F [7, 20]: 454 (24400) L/kg
bioavailability ([7]; male, Harlan Sprague Dawley (Hsd:Sprague Dawley SD), 34 mg/kg): 0.88%
bioavailability ([7]; male, Harlan Sprague Dawley (Hsd:Sprague Dawley SD), 110 mg/kg): 0.84%
bioavailability ([7]; male, Harlan Sprague Dawley (Hsd:Sprague Dawley SD), 340 mg/kg): 1.07%
Tmax ([7]; male, Hsd:Sprague Dawley SD): 48.7 to 138 min
AUC(0-inf) [7, 21]: 399 ng·h/mL
Cmax [7, 21]: 60.7 ng/mL
Tmax [7, 21]: 48.7 min
half-life ([7]; male, Hsd:Sprague Dawley SD, 34 mg/kg, Alpha Half-life, free BPAF, male rats, 34 mg/kg gavage): 29.5 min
half-life ([7]; male, Hsd:Sprague Dawley SD, 34 mg/kg, Beta Half-life, free BPAF, male rats, 34 mg/kg gavage): 612 min
half-life ([7]; male, Hsd:Sprague Dawley SD, 34 mg/kg, K10 Half-Life, free BPAF, male rats, 34 mg/kg gavage): 111 min
AUC(0-inf) [7, 22]: 1230 ng·h/mL
Cmax [7, 22]: 142 ng/mL
Tmax [7, 22]: 85.8 min
AUC(0-inf) [7, 23]: 4830 ng·h/mL
Cmax [7, 23]: 552 ng/mL
Tmax [7, 23]: 132 min
